Data published in ChEMBL document CHEMBL6153131, “Rational Design and Optimization of a Potent IDO1 Proteolysis Targeting Chimera (PROTAC)” (J Med Chem, 2025).
Active and inactive are the calls of the source. The rule behind the calls is not given here.

Columns and labels:
[1] = target: T1, Protein cereblon/Indoleamine 2,3-dioxygenase 1 (Homo sapiens, UniProt P14902+Q96SW2); test: PROTAC activity at CRBN/N-terminal HiBiT-tagged IDO1 (unknown origin) transfected in human U87 cells assessed as induction of IDO1 degradation pretreated with IFN-gamma for 24 hrs followed by compound addition and measured after 24 hrs by Nano-Glo HiBiT assay; type: cell-based
Method in brief: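 U87 cells carrying HiBiT knocked in by CRISPR/Cas9 at the IDO1 N-terminus, treated for 24 h. Degradation read as loss of luminescence. DC50 fitted from the lowest concentration up to maximal degradation, excluding hook-effect points; triplicate mean ± SD.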
Target sequence in this assay (P14902 whole entry): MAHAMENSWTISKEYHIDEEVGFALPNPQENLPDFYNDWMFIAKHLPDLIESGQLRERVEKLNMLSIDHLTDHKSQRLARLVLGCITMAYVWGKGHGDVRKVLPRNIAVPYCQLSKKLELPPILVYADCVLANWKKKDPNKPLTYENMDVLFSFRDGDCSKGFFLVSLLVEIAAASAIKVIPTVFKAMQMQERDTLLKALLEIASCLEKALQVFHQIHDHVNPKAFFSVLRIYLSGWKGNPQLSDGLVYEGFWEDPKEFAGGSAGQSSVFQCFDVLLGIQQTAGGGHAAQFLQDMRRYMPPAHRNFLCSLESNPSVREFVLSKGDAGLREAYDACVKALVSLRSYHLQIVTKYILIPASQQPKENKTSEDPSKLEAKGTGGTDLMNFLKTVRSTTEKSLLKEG
Target sequence in this assay (Q96SW2 whole entry): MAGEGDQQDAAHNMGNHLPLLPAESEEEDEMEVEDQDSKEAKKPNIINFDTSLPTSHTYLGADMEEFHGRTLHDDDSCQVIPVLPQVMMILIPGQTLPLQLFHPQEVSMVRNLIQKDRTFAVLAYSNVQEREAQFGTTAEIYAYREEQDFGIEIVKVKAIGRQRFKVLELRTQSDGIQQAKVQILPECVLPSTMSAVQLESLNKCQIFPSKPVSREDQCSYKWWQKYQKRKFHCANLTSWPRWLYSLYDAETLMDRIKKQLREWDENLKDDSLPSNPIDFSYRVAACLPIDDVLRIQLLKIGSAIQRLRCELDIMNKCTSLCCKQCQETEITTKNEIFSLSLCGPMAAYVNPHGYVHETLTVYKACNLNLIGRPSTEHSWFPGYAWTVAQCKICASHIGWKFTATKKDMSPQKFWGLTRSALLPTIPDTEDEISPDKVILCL

[2] = target: T1, Protein cereblon/Indoleamine 2,3-dioxygenase 1; test: PROTAC activity at CRBN/IDO1 in human U87 cells assessed as induction of IDO1 degradation by measuring remaining activity at 0.001 uM pretreated with IFN-gamma for 24 hrs followed by compound addition and measured after 24 hrs by Western blotting analysis (reference value: 100%); type: cell-based
Method in brief: (§1)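 U87 cells given an extended dose range of PROTAC for 24 h, then Western blot for IDO1. IFNγ-induced IDO1 levels normalised to untreated samples. n = 3 independent experiments; mean ± SEM.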
Target sequence in this assay (P14902 whole entry, looked up): as the sequence (P14902 whole entry) above
Target sequence in this assay (Q96SW2 whole entry, looked up): as the sequence (Q96SW2 whole entry) above

[3] = target: T1, Protein cereblon/Indoleamine 2,3-dioxygenase 1; test: PROTAC activity at CRBN/IDO1 in human U87 cells assessed as induction of IDO1 degradation by measuring remaining activity at 0.03 uM pretreated with IFN-gamma for 24 hrs followed by compound addition and measured after 24 hrs by Western blotting analysis (reference value: 100%); type: cell-based; method in brief: as §1
Target sequence in this assay (P14902 whole entry, looked up): as the sequence (P14902 whole entry) above
Target sequence in this assay (Q96SW2 whole entry, looked up): as the sequence (Q96SW2 whole entry) above

[4] = target: T1, Protein cereblon/Indoleamine 2,3-dioxygenase 1; test: PROTAC activity at CRBN/IDO1 in human U87 cells assessed as induction of IDO1 degradation by measuring remaining activity at 0.1 uM pretreated with IFN-gamma for 24 hrs followed by compound addition and measured after 24 hrs by Western blotting analysis (reference value: 100%); type: cell-based; method in brief: as §1
Target sequence in this assay (P14902 whole entry, looked up): as the sequence (P14902 whole entry) above
Target sequence in this assay (Q96SW2 whole entry, looked up): as the sequence (Q96SW2 whole entry) above

[5] = target: T1, Protein cereblon/Indoleamine 2,3-dioxygenase 1; test: PROTAC activity at CRBN/IDO1 in human U87 cells assessed as induction of IDO1 degradation by measuring remaining activity at 10 uM pretreated with IFN-gamma for 24 hrs followed by compound addition and measured after 24 hrs by Western blotting analysis (reference value: 100%); type: cell-based; method in brief: as §1
Target sequence in this assay (P14902 whole entry, looked up): as the sequence (P14902 whole entry) above
Target sequence in this assay (Q96SW2 whole entry, looked up): as the sequence (Q96SW2 whole entry) above

[6] = target: T1, Protein cereblon/Indoleamine 2,3-dioxygenase 1; test: PROTAC activity at CRBN/IDO1 in human U87 cells assessed as induction of IDO1 degradation by measuring maximum efficacy at 100 nM pretreated with IFN-gamma for 24 hrs followed by compound addition and measured after 24 hrs by Western blotting analysis relative to control; type: cell-based
Method in brief: (§2)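 IDO1 in U87 cells induced with 50 ng/mL human IFN-γ, then compound given across an extended dose range for 24 h. IDO1 and GAPDH read by Western blot; IDO1 levels normalized to untreated; DC50 from n = 3 independent experiments.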
Target sequence in this assay (P14902 whole entry, looked up): as the sequence (P14902 whole entry) above
Target sequence in this assay (Q96SW2 whole entry, looked up): as the sequence (Q96SW2 whole entry) above

[7] = target: T1, Protein cereblon/Indoleamine 2,3-dioxygenase 1; test: PROTAC activity at CRBN/IDO1 in human GBM43 cell assessed as induction of IDO1 degradation at 0.01 uM pretreated with IFN-gamma for 24 hrs followed by compound addition and measured after 24 hrs by Western blotting analysis (reference value: 100%); type: cell-based
Method in brief: (§3)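 GBM43 patient-derived cells given an extended dose range of PROTAC for 24 h. Protein analysed by Western blot for IDO1, and IFNγ-induced IDO1 normalised to untreated samples. n = 3 independent experiments; data as mean ± SEM.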
Target sequence in this assay (P14902 whole entry, looked up): as the sequence (P14902 whole entry) above
Target sequence in this assay (Q96SW2 whole entry, looked up): as the sequence (Q96SW2 whole entry) above

[8] = target: T1, Protein cereblon/Indoleamine 2,3-dioxygenase 1; test: PROTAC activity at CRBN/IDO1 in human GBM43 cell assessed as induction of IDO1 degradation at 0.03 uM pretreated with IFN-gamma for 24 hrs followed by compound addition and measured after 24 hrs by Western blotting analysis (reference value: 100%); type: cell-based; method in brief: as §3
[9] = target: T1, Protein cereblon/Indoleamine 2,3-dioxygenase 1; test: PROTAC activity at CRBN/IDO1 in human GBM43 cell assessed as induction of IDO1 degradation at 10 uM pretreated with IFN-gamma for 24 hrs followed by compound addition and measured after 24 hrs by Western blotting analysis (reference value: 100%); type: cell-based; method in brief: as §3
[10] = target: T1, Protein cereblon/Indoleamine 2,3-dioxygenase 1; test: PROTAC activity at CRBN/IDO1 in human U87 cells assessed as induction of IDO1 degradation at 50 to 100 nM pretreated with IFN-gamma for 24 hrs followed by compound addition and measured upto 72 hrs by Western blotting analysis; type: cell-based; conditions: dose 50-100 nM
Method in brief: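 U87 cells under single continuous PROTAC treatment (50 and 100 nM), sampled at multiple time points up to 72 h. IDO1 assessed by Western blot.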

[11] = target: T1, Protein cereblon/Indoleamine 2,3-dioxygenase 1; test: PROTAC activity at CRBN/IDO1 in human U87 cells assessed as induction of IDO1 degradation at 100 nM at 1 uM pretreated with IFN-gamma for 24 hrs followed by compound addition and measured after 24 hrs in presence of MG132 by Western blotting analysis; type: cell-based
[12] = target: T1, Protein cereblon/Indoleamine 2,3-dioxygenase 1; test: PROTAC activity at CRBN/IDO1 in human PDX-38 cells assessed as induction of IDO1 degradation pretreated with IFN-gamma for 24 hrs followed by compound addition and measured after 24 hrs by Western blotting analysis; type: cell-based; conditions: dose 50-100 nM
Method in brief: (§4)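 Cells had IDO1 induced with IFNγ, then were treated at the indicated concentrations for 24 h. Lines: PDX-6 and PDX-38 adult GBM PDX cells, U87 overexpressing GFP-fused IDO1, PC-3, KNS42, MDA-MB-231, SW-1990 and SKOV-3. Lysates probed for IDO1 and GAPDH by Western blot; representative of 3 separate replicates.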

[13] = target: T1, Protein cereblon/Indoleamine 2,3-dioxygenase 1; test: PROTAC activity at CRBN/IDO1 in human U87 cells overexpressing GFP-fused IDO1 assessed as induction of IDO1 degradation pretreated with IFN-gamma for 24 hrs followed by compound addition and measured after 24 hrs by Western blotting analysis; type: cell-based; conditions: dose 50-100 nM; method in brief: as §4
[14] = target: T1, Protein cereblon/Indoleamine 2,3-dioxygenase 1; test: PROTAC activity at CRBN/IDO1 in human MDA-MB-231 cells assessed as induction of IDO1 degradation pretreated with IFN-gamma for 24 hrs followed by compound addition and measured after 24 hrs by Western blotting analysis; type: cell-based; conditions: dose 50-100 nM; method in brief: as §4
[15] = target: T1, Protein cereblon/Indoleamine 2,3-dioxygenase 1; test: PROTAC activity at CRBN/IDO1 in human SK-OV-3 cells assessed as induction of IDO1 degradation pretreated with IFN-gamma for 24 hrs followed by compound addition and measured after 24 hrs by Western blotting analysis; type: cell-based; conditions: dose 50-100 nM; method in brief: as §4
[16] = system: PDX-38; test: Inhibition of kynurenine production in human PDX-38 cells pretreated with IFN-gamma for 24 hrs followed by compound addition and measured after 24 hrs by Ehrlich's reagent based analysis; type: functional, cell-based; conditions: dose 50-100 nM
[17] = system: PC-3; test: Inhibition of kynurenine production in human PC-3 cells pretreated with IFN-gamma for 24 hrs followed by compound addition and measured after 24 hrs by Ehrlich's reagent based analysis; type: functional, cell-based; conditions: dose 50-100 nM
[18] = system: MDA-MB-231; test: Inhibition of kynurenine production in human MDA-MB-231 cells pretreated with IFN-gamma for 24 hrs followed by compound addition and measured after 24 hrs by Ehrlich's reagent based analysis; type: functional, cell-based; conditions: dose 50-100 nM
[19] = system: Kelly; test: Downregulation of EPHX2 protein level in human Kelly cells at 1 uM incubated for 24 hrs by proteomics analysis; type: functional, cell-based
[20] = Half life in female C57BL/6J mouse plasma at 50 mg/kg, ip by LC-MS/MS analysis; type: ADME, organism-based
[21] = AUC (0 to infinity) in female C57BL/6J mouse brain at 50 mg/kg, ip by LC-MS/MS analysis; type: ADME, organism-based
[22] = target: T1, Protein cereblon/Indoleamine 2,3-dioxygenase 1; test: PROTAC activity at CRBN/IDO1 in human U87 cell assessed as induction of IDO1 degradation pretreated with IFN-gamma for 24 hrs followed by compound addition and measured after 24 hrs by Western blot analysis; type: cell-based; method in brief: as §2
Target sequence in this assay (P14902 whole entry): as the sequence (P14902 whole entry) above
Target sequence in this assay (Q96SW2 whole entry): as the sequence (Q96SW2 whole entry) above

Structure (SMILES): C[C@@H](C(=O)Nc1cccc(OC2CCN(C(=O)CN3CCC(N4CCN(c5ccc6c(c5)C(=O)N(C5CCC(=O)NC5=O)C6=O)CC4)CC3)CC2)c1)[C@H]1CC[C@@H](c2ccnc3ccc(F)cc32)CC1 (some centres not stated)
- DC50 [1]: 4.5 nM
- Activity [2]: 83%
- Activity [3]: 27%
- Activity [4]: 12%
- Activity [5]: 69%
- Emax [6]: 88%
- Activity [7]: 61%
- Activity [8]: 34%
- Activity [9]: 87%
- Activity [10]: Active
- Activity [11]: inactive
- Activity [12]: Dose-dependent-effect
- Activity [13]: Dose-dependent-effect
- Activity [14]: Dose-dependent-effect
- Activity [15]: Dose-dependent-effect
- inhibition [16]: Dose-dependent-effect
- inhibition [17]: Dose-dependent-effect
- inhibition [18]: Dose-dependent-effect
- Activity [19]: Active
- half-life [20]: 5.7 h
- AUC(0-inf) [21]: 1 µM·h
- DC50 [22]: 7.1 nM
